Test results: ChEMBL document CHEMBL2434935, “Design, syntheses, and characterization of pharmacophore based chemokine receptor CCR5 antagonists as anti prostate cancer agents” (Eur J Med Chem, 2013)
Active and inactive are the calls of the source. No cut-off for these calls is given here.

What was measured:
[1] = target: T1, C-C chemokine receptor type 5 (Homo sapiens, UniProt P51681); experiment: Agonist activity at CCR5 (unknown origin) expressed in MOLT4 cells transfected with Gqi5 assessed as induction of calcium ion mobilization after 15 mins by microplate reader method; type: functional, cell-based; conditions: MOLT-4
How it was run: (§1)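 CCR5-MOLT-4 cells transfected with Gqi5 (Lipofectamine 2000), kept in RPMI 1640/10% FBS with penicillin, streptomycin and 1 mg/mL G418 at 37 °C, 5% CO2. At 48 h post-transfection the cells were resuspended in 50:1 HBSS:HEPES buffer and loaded with Fluo4-AM plus probenecid for 45 min. Ligands were added at varying concentrations for 15 min, then RANTES or buffer was added at 16 s. Fluorescence was read at 494/516 nm for 120 s.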
Target sequence in this assay (P51681 whole entry, looked up): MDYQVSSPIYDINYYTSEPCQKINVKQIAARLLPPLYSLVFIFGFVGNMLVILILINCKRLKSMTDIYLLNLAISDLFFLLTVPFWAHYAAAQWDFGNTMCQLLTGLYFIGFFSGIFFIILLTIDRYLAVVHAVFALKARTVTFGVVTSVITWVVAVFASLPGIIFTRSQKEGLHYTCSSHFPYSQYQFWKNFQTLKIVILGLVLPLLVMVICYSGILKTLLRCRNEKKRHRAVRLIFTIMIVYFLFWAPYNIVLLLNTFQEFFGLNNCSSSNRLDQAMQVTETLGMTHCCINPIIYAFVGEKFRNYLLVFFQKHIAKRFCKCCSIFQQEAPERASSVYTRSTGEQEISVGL

[2] = target: T1, C-C chemokine receptor type 5; experiment: Antagonist activity at CCR5 (unknown origin) expressed in MOLT4 cells transfected with Gqi5 assessed as inhibition of RANTES-induced calcium ion mobilization after 15 mins by microplate reader method; type: functional, cell-based, MOLT-4; conditions: for inhibition: MOLT-4; how it was run: as §1
PC-3 = experiment: Antiproliferative activity against human PC3 cells after 72 hrs by WST-1 assay; type: functional; conditions: for EC50: PC-3, 72 h, read-out: ED50 (the source's name)
How it was run: (§2)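 PC-3 cells kept in serum-free RPMI with L-glutamine, ITS and gentamicin plus 10% FBS. M12 cells got 5% FBS, then after 24 h serum-free medium with 0.01% EGF. Cells plated at 1000/well; after 24 h, drugs added at various concentrations in PBS (controls PBS) for 72 h. Medium then replaced with serum-free medium:WST-1 9:1, absorbance read after 3 h. Non-linear regression fit; mean ± S.E.M., ≥3 experiments in triplicate.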

[3] = Cytotoxicity against mouse NIH/3T3 cells after 48 hrs by neutral red dye uptake assay; type: cell-based, NIH3T3; conditions: read-out: TC50
How it was run: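 NIH-3T3 mouse embryonic fibroblasts grown in medium with 10% newborn calf serum and 1% penicillin:streptomycin. Compounds at various concentrations in DMEM dilution medium for 48 h. After HBSS wash, neutral red 25 µg/mL in DMEM/5% NBCS for 3 ± 0.1 h. Dye extracted with 50% ethanol/1% acetic acid, shaken 20 min, absorbance 540 nm. TC50 by non-linear regression.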

M12 = experiment: (§3) Antiproliferative activity against human M12 cells after 72 hrs by WST-1 assay; type: functional; how it was run: as §2
[4] = as §3; type: functional; conditions: M12, 72 h, read-out: ED50 (the source's name); how it was run: as §2

SMILES	Activity [1]	IC50 [2]	inhibition [2]	Activity (PC-3)	EC50 (PC-3)	CC50 at 48 h [3]	Activity (M12)	EC50 [4]
CC(C)Oc1ccc(C2CCN(Cc3ccc([N+](=O)[O-])cc3)CC2)cc1NC(=O)c1ccccc1	inactive	45 µM	Dose-dependent effect	–	–	–	–	–
CC(C)Oc1ccc(C2CCN(Cc3ccc(N)cc3)CC2)cc1NC(=O)c1cnccn1	inactive	77.8 µM	Dose-dependent effect	–	–	–	–	–
CCOc1ccc(C2CCN(Cc3ccc(NC(C)=O)cc3)CC2)cc1NC(=O)c1ccccc1	inactive	115 µM	Dose-dependent effect	–	–	–	–	–
CCN(CC)c1ccc(CN2CCC(c3ccc(OC(C)C)c(NC(=O)c4ccccc4)c3)CC2)cc1	inactive	138 µM	Dose-dependent effect	–	–	–	–	–
CCN(CC)c1ccc(CN2CCC(c3ccc(OC)c(NC(=O)c4cnccn4)c3)CC2)cc1	inactive	56 µM	Dose-dependent effect	–	–	–	–	–
CC(=O)Nc1ccc(CN2CCC(c3ccc(OC(C)C)c(NC(=O)c4ccccc4)c3)CC2)cc1	inactive	92.2 µM	Dose-dependent effect	–	–	–	–	–
CCOc1ccc(C2CCN(Cc3ccc([N+](=O)[O-])cc3)CC2)cc1NC(=O)c1ccccc1	inactive	28 µM	Dose-dependent effect	–	–	–	–	–
COc1ccc(C2CCN(Cc3ccc(N)cc3)CC2)cc1NC(=O)c1ccccc1	inactive	77 µM	Dose-dependent effect	–	–	–	–	–
CC(C)Oc1ccc(C2CCN(Cc3ccc(N)cc3)CC2)cc1NC(=O)c1ccccc1	inactive	66.2 µM	Dose-dependent effect	–	–	–	–	–
CCOc1ccc(C2CCN(Cc3ccc(NC(C)=O)cc3)CC2)cc1NC(=O)c1cnccn1	inactive	47 µM	Dose-dependent effect	Dose-dependent effect	50 µM	> 100 µM	Dose-dependent effect	58 µM
COc1ccc(C2CCN(Cc3ccc([N+](=O)[O-])cc3)CC2)cc1NC(=O)c1cnccn1	inactive	73 µM	Dose-dependent effect	–	–	–	–	–
CCOc1ccc(C2CCN(Cc3ccc(N)cc3)CC2)cc1NC(=O)c1cnccn1	inactive	43.5 µM	Dose-dependent effect	–	–	–	–	–
COc1ccc(C2CCN(Cc3ccc([N+](=O)[O-])cc3)CC2)cc1NC(=O)c1ccccc1	inactive	28.7 µM	Dose-dependent effect	–	–	–	–	–
CCOc1ccc(C2CCN(Cc3ccc(N)cc3)CC2)cc1NC(=O)c1ccccc1	inactive	63 µM	Dose-dependent effect	–	–	–	–	–
COc1ccc(C2CCN(Cc3ccc(N)cc3)CC2)cc1NC(=O)c1cnccn1	inactive	38.8 µM	Dose-dependent effect	Dose-dependent effect	72.3 µM	> 100 µM	Dose-dependent effect	73.7 µM
CCN(CC)c1ccc(CN2CCC(c3ccc(OC(C)C)c(NC(=O)c4cnccn4)c3)CC2)cc1	inactive	61 µM	Dose-dependent effect	–	–	–	–	–
CCOc1ccc(C2CCN(Cc3ccc([N+](=O)[O-])cc3)CC2)cc1NC(=O)c1cnccn1	inactive	61 µM	Dose-dependent effect	Dose-dependent effect	109 µM	> 100 µM	Dose-dependent effect	–
CC(C)Oc1ccc(C2CCN(Cc3ccc([N+](=O)[O-])cc3)CC2)cc1NC(=O)c1cnccn1	inactive	65.7 µM	Dose-dependent effect	–	–	–	–	–
CCOc1ccc(C2CCN(Cc3ccc(N(CC)CC)cc3)CC2)cc1NC(=O)c1ccccc1	inactive	64 µM	Dose-dependent effect	Dose-dependent effect	86.6 µM	49.5 µM	Dose-dependent effect	15.9 µM
CC(=O)Nc1ccc(CN2CCC(c3ccc(OC(C)C)c(NC(=O)c4cnccn4)c3)CC2)cc1	inactive	88.1 µM	Dose-dependent effect	–	–	–	–	–
COc1ccc(C2CCN(Cc3ccc(NC(C)=O)cc3)CC2)cc1NC(=O)c1ccccc1	inactive	70.8 µM	Dose-dependent effect	Dose-dependent effect	60 µM	92.2 µM	Dose-dependent effect	79.9 µM
CCOc1ccc(C2CCN(Cc3ccc(N(CC)CC)cc3)CC2)cc1NC(=O)c1cnccn1	inactive	51.8 µM	Dose-dependent effect	Dose-dependent effect	77 µM	46.9 µM	Dose-dependent effect	18.7 µM
CCN(CC)c1ccc(CN2CCC(c3ccc(OC)c(NC(=O)c4ccccc4)c3)CC2)cc1	inactive	90 µM	Dose-dependent effect	–	–	–	–	–
COc1ccc(C2CCN(Cc3ccc(NC(C)=O)cc3)CC2)cc1NC(=O)c1cnccn1	inactive	59 µM	Dose-dependent effect	–	–	–	–	–
